# Values joined by “and” are separate entries in the source; they are usually repeats but may differ in a detail not shown here. Equal entries are not always repeated.
# Tests used:
# Type in all cases: functional, cell-based
# [1] = TNF-alpha release is determined to know human (JN.24 cloned) V gamma-2 V delta-2 T cell stimulation
# Method in brief: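 JN.24 CD4+ clone, 1×10^5 cells/well, cultured in duplicate or triplicate with half-log antigen dilutions and 1×10^5 glutaraldehyde-fixed (0.05%) CP.EBV B cells as APC (1:1). Supernatants collected after 18 h; TNF-α quantified by sandwich ELISA against a TNF-α standard curve; EC50 from dose response.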
# [2] = Proliferation of human (JN.24 cloned) V gamma-2 V delta-2 T cell
# Method in brief: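 JN.24 CD4+ clone, 1×10^5 cells/well, stimulated in duplicate or triplicate with half-log dilutions of antigen plus 1×10^5 CP.EBV B cells fixed with 0.05% glutaraldehyde (1:1). Supernatant removed at 18 h, then cultures pulsed with 1 µCi 3H-thymidine and harvested 16–18 h later; mean proliferation gives EC50.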
# [3] = TNF-alpha release is determined to know human (12g12 cloned) V gamma-2 V delta-2 T cell stimulation
# Method in brief: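 12G12 cells (1×10^5/well) cocultured 1:1 with glutaraldehyde-fixed Va2 transformed fibrosarcoma cells as APC and half-log antigen dilutions, in duplicate or triplicate. Supernatant taken at 18 h, TNF-α measured by sandwich ELISA against a standard curve; EC50 from dose response.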
# [4] = Proliferation of human (12g12 cloned) V gamma-2 V delta-2 T cell
# Method in brief: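 Clone 12G12 at 1×10^5 cells/well with 1×10^5 fixed Va2 fibrosarcoma cells as APC (1:1), exposed in duplicate or triplicate to half-log antigen dilutions. After 18 h supernatant removal, 1 µCi 3H-thymidine pulse; harvest 16–18 h later; EC50 from mean proliferation.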
Compound,"EC50 ([1]; Homo sapiens, T-cell)","EC50 ([2]; Homo sapiens, T-cell)","EC50 ([3]; Homo sapiens, T-cell)",EC50 ([3]; t-cell),EC50 ([4]; t-cell),EC50 ([2]; t-cell),"EC50 ([4]; Homo sapiens, T-cell)",EC50 ([1]; t-cell)
O=P(O)(O)OP(=O)(O)OCC[C@H]1CO1,> 100000 nM,> 100000 nM,,,,,,
C[C@](O)(CBr)CCOP(=O)(O)OP(=O)(O)O,,170 nM,5 nM,4 nM,1.4 nM and 0.5 nM,120 nM and 110 nM and 85 nM,,
O=P(O)(O)OP(=O)(O)OCC[C@@H]1CO1,> 100000 nM,> 100000 nM,,,,,,
C[C@@]1(CCOP(=O)(O)OP(=O)(O)O)CO1,,,,1.3 nM and 3.7 nM,1 nM,1.4 nM and 3.1 nM and 1.3 nM,1 nM,
"CC1(CCOP(=O)(O)OP(=O)(O)O)CO1 (single isomer, unassigned)",,,,8 nM and 3 nM,0.6 nM,,0.5 nM,2900 nM and 350 nM and 1100 nM
O=P(O)(O)OP(=O)(O)OCC[C@H](O)CBr,2000 nM,4000 nM,,,,,,
C[C@@](O)(CBr)CCOP(=O)(O)OP(=O)(O)O,,,9 nM,8 nM,0.8 nM,,0.9 nM,
O=P(O)(O)OP(=O)(O)OCC[C@@H](O)CBr,500 nM,1200 nM,,,,,,

# Source: ChEMBL document CHEMBL1137030, “Synthesis of chiral phosphoantigens and their activity in gamma delta T cell stimulation” (Bioorg Med Chem Lett, 2004)
